Measured values reported in ChEMBL document CHEMBL1145087 (J Med Chem, 2003).

Columns and labels:
[1] = molecular target: T1, Mineralocorticoid receptor (Homo sapiens) (UniProt P08235); assay: Agonistic efficacy against human Mineralocorticoid receptor; format: functional
T1 sequence (whole entry): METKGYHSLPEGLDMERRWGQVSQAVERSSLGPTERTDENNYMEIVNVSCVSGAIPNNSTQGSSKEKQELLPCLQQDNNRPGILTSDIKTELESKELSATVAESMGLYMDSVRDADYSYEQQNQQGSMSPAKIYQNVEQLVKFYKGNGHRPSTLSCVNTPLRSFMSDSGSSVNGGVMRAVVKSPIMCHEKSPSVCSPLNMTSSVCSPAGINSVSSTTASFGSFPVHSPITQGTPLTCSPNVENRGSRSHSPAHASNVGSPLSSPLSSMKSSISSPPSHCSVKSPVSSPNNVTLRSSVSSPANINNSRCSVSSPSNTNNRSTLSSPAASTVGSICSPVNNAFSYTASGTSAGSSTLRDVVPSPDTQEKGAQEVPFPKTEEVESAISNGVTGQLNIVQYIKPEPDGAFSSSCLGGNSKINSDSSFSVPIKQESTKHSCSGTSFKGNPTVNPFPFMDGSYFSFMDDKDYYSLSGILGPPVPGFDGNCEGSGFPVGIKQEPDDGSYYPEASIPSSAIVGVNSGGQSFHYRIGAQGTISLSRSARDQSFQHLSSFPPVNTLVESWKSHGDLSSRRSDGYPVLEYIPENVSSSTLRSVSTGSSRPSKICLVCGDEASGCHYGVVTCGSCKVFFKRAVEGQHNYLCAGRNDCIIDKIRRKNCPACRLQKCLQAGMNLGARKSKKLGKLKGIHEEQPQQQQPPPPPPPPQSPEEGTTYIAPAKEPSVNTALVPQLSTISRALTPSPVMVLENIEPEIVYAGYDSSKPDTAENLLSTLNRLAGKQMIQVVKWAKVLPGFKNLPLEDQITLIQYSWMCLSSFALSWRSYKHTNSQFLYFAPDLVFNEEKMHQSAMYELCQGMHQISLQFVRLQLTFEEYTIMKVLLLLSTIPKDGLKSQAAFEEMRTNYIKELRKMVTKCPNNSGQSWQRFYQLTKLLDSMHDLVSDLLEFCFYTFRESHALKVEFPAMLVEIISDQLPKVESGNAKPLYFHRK
How it was run: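 Cell-based cotransfection assay for hMR in 96-well format. Agonist activity is read as normalized LUC expression. Efficacy is expressed relative to the maximal LUC response to aldosterone.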

[2] = molecular target: T2, Progesterone receptor (Homo sapiens) (UniProt P06401); assay: Percent agonistic effect towards human progesterone receptor in T47D breast cancer cells; format: functional, cell-based
T2 sequence (whole entry): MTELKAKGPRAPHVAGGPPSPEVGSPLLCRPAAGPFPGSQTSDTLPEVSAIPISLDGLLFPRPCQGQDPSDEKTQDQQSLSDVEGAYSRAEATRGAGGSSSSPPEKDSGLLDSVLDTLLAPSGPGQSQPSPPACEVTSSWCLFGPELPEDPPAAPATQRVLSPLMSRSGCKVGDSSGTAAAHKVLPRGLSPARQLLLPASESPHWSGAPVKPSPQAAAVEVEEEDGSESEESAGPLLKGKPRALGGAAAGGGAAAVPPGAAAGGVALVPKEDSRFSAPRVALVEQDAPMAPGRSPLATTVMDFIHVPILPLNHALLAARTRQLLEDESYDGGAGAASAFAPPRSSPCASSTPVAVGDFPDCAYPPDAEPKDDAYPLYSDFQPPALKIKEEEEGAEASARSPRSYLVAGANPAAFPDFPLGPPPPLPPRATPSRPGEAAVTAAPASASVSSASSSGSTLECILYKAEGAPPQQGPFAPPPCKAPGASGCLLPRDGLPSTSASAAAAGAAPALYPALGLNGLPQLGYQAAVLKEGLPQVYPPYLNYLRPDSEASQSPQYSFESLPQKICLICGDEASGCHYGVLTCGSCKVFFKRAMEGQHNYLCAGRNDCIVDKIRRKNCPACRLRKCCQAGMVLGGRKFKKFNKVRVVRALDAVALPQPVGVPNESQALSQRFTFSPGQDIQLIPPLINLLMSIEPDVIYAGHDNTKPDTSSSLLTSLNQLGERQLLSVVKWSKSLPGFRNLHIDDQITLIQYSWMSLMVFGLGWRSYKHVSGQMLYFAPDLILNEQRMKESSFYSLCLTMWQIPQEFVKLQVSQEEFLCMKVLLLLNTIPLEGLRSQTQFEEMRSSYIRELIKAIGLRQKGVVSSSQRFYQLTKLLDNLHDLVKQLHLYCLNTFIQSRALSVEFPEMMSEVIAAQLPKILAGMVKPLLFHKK

Homo sapiens = species on record: Homo sapiens; assay: Relative potency for human androgen and progesterone receptors
Estrogen receptor = Estrogen receptor (Homo sapiens, UniProt Q92731+P03372)
Androgen receptor [3] = molecular target: T3, Androgen receptor (Homo sapiens, UniProt P10275); assay: biochemical
T3 sequence (P10275 whole entry): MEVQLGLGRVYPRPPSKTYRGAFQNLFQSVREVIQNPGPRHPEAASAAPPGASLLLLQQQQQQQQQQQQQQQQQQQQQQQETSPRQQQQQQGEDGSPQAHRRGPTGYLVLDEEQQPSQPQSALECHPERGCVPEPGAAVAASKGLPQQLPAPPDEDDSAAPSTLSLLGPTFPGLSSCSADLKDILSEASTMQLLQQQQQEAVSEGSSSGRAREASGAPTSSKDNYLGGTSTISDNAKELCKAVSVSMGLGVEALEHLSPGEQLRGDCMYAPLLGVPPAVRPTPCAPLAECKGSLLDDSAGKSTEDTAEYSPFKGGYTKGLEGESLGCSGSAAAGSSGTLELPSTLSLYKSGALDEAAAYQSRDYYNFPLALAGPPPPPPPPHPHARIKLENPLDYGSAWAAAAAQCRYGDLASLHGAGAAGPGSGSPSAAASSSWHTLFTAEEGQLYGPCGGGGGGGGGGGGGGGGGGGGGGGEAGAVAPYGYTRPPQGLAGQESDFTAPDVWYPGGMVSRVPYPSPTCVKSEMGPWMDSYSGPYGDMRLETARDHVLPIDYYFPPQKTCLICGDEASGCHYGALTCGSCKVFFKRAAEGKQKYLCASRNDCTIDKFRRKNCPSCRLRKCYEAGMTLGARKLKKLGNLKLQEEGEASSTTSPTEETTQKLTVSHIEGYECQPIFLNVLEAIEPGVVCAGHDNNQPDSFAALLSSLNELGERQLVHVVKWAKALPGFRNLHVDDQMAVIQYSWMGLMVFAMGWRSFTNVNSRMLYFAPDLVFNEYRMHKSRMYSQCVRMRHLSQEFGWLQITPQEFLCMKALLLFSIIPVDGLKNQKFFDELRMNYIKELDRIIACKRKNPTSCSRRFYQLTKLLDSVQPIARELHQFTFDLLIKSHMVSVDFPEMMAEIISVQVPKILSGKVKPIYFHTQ

Androgen receptor [4] = molecular target: T3, Androgen receptor

Structure (SMILES)	Efficacy [1] [%]	Efficacy [2] [%]	Ratio (Homo sapiens)	Ki (Androgen receptor [3]) [nM]	IC50 (Estrogen receptor) [nM]	IC50 (Androgen receptor [4]) [nM]
CC1=CC(C)(C)Nc2ccc3c(c21)/C(=C/c1ccncc1C)Oc1ccc(F)cc1-3	71	46	> 1000	> 1000	1149	
CC1=CC(C)(C)Nc2ccc3c(c21)/C(=C/c1ccsc1)Oc1ccc(F)cc1-3	63	48	303	669	3488	215

Second part, led by results:

Efficacy [1] [%]	Efficacy [2] [%]	Ratio (Homo sapiens)	Ki (Androgen receptor [3]) [nM]	Structure (SMILES)	IC50 (Estrogen receptor) [nM]	IC50 (Androgen receptor [4]) [nM]
> 20	45	429	1460	CC1=CC(C)(C)Nc2ccc3c(c21)/C(=C/c1ccccc1)Oc1c(F)cccc1-3		900
70	43	> 1000	960	CC1=CC(C)(C)Nc2ccc3c(c21)/C(=C/c1ccccc1C)Oc1c(F)cccc1-3	2443	
50	51	> 1000	1590	CCc1ccccc1/C=C1\Oc2ccc(F)cc2-c2ccc3c(c21)C(C)=CC(C)(C)N3		
